Screens as filed in PubChem BioAssay.
In the library only some 2.1% were active in any assay of this set; here they are far more common.
Autophagy HCS: autophagy modulation, high-content screen; 0.98% of 190,000 active; calls only at 10 µM (by protocol); MEF GFP-LC3 puncta imaging; test concentration mostly 10 µM; AID 463193;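 active = percentage of spot-positive cells more than 3 SD above its plate mean, without a fluorescence outlier flag or 80% toxicity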;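 note: spot-positive cell cutoff set from DMSO-treated cells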
PERK inhibitor: human PERK inhibition, primary cell-based screen | Q9NZJ5 | CHO PERK-DD fusion, SEAP luminescence translation reporter | inhibition, % at 5.6 µM | 0.17% of 220,000 active;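 active = inhibition above the mean inhibition of all tested compounds plus 3 SD, set separately per screening campaign, cut at about 2.9% in these data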;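 note: PERK kinase domain activated by AP20187 dimerizer at 100 nM; 0% = DMSO with dimerizer and 100% = rapamycin at 8.4 µM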
Target sequence (Q9NZJ5 whole entry, looked up, the tested form may be a part): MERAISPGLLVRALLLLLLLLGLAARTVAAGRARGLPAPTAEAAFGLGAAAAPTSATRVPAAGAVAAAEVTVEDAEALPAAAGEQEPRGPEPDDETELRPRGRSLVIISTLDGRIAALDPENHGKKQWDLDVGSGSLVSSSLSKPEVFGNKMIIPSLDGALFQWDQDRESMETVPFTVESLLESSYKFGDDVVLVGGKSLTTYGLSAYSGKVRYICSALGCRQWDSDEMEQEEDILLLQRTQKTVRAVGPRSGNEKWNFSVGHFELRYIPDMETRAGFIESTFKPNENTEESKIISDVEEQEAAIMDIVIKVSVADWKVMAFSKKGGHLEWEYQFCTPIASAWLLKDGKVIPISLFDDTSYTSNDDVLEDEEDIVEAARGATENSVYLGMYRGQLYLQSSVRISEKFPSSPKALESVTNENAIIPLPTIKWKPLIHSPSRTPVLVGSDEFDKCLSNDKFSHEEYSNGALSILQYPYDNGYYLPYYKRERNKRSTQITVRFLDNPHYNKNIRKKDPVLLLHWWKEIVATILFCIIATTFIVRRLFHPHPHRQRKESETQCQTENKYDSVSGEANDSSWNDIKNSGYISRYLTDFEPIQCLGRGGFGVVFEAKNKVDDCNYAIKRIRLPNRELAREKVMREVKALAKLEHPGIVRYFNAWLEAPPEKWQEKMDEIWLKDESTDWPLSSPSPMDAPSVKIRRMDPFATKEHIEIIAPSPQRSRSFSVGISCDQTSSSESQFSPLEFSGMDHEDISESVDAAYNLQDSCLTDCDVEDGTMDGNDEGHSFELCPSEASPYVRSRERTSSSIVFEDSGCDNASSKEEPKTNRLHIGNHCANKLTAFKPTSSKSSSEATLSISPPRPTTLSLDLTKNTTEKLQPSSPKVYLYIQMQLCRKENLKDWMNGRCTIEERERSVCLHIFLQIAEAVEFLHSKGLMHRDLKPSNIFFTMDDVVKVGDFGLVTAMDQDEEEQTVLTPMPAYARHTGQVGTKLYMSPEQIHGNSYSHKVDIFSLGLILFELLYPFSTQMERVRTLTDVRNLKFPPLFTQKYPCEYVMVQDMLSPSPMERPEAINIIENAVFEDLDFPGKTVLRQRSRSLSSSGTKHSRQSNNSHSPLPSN
Dynein cargo inh: dynein cargo transport inhibition | 3617.4 mouse cells, GR-EGFP nuclear translocation imaging; test concentration mostly 20 µM; stimulated with dexamethasone, 1 µM; hits give low values | z-score, hits read low | 0.47% of 220,000 active | AID 1381;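 active = plate z-score of nuclear minus cytoplasmic receptor signal below a set negative limit, without overly bright fluorescence or cell loss, cut at about -3.5 in these data, passing the limit was not always enough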;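 note: z-score of nuclear minus cytoplasmic ring GR-EGFP intensity difference per well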
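Also added – dexamethasone, 1.0 µM final · Buffer or medium – tet-free, stripped-serum medium · Schedule – induction 48 h, compound 1 h, agonist 30 min · Detection – formaldehyde fixation, Hoechst nuclear stain, 10x automated fluorescence imaging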
Ins promoter up: MIN6 insulin promoter up-regulation. z-score at 5 µM. MIN6 insulin promoter-GFP reporter, high-content imaging; hits give high values. AID 1625. 0.3% of 190,000 active;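 active = z-score above 3 at 5 µM with at least 500 cells counted in the well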
INS promoter inh: TRM-6 insulin promoter activity inhibition. TRM-6 cells (human fetal islet line), insulin promoter-eGFP reporter, imaging; reporter expression induced with tamoxifen. inhibition, % at 2 µM. 0.9% of 130,000 active;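 active = inhibition above the mean plus 3 SD, with well images judged a real hit on visual review, cut at about 60% in these data, passing the limit was not always enough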
* hit, by the source's call; i = inactive; ? = inconclusive; / = no result shown; + = active, no number; ! = repeats disagree.

SMILES | Autophagy HCS | PERK inhibitor | Dynein cargo inh | Ins promoter up | INS promoter inh
CCC(c1nnc(SCC(=O)Nc2ccc(Cl)cc2C(F)(F)F)n1C1CCCCC1)N(C)C (stereo not given) | i | 0 | 0.59 | 1.1 | /
COc1ccc(-n2c(C)nc(=O)c(-c3ccccc3)c2C)cc1 | i | 1 | -0.41 | 0.05 | 38
O=C1N=C(N2CCCC2)S/C1=C\c1ccccc1 | i | 1 | 0.4 | / | -170
COc1ccc(/C=C2\Cc3ccccc3C2=O)cc1OC | / | -2 | 0.054 | -0.01 | /
Cc1cc(/C=C2\SC(=S)NC2=O)c(C)n1C1CC1 | i | 2 | 0.29 | 3* | -11
Nc1nccc(-c2ccc(-n3cnc4ccccc43)cc2)n1 | i | 0 | 0.82 | -0.56 | /
COc1ccc(C2C(C(=O)c3ccccc3)=C(C)Nc3nc4ccccc4n32)c(OC)c1 (stereo not given) | i | 1 | -0.42 | 3.8* | -46
COC(=O)C1=C(C)N(C)C(=S)NC1c1c(OC)ccc2ccccc12 (stereo not given) | + | 1 | 0.31 | 0.12 | /
CC(C)n1cc(/C=C2\NC(=O)N(c3cccc(Cl)c3)C2=O)c2ccccc21 | + | 0 | -0.64 | / | 17
O=c1[nH]c(-c2ccccn2)cc2ccccc12 | i | 0 | -1.2 | 0.38 | 67*
Cc1cccc(NC(=S)N(Cc2ccc(Cl)cc2)Cc2ccc(C(=O)O)cc2)c1 | + | 1 | -0.1 | -0.78 | /
CC1Cn2c(nc(=O)c3c2NCN(CCc2ccccc2)C3)S1 (stereo not given) | i | 1 | -0.58 | 0.06 | 67
Cc1ccc(S(=O)(=O)N(CC(=O)NCCSCc2ccco2)c2ccc(F)cc2)cc1 | i | 3.2* | -0.19 | 1.1 | /
CCCc1cc(=O)[nH]c(SCC(=O)NCCCC(=O)OCC)n1 | i | 1 | 0.076 | 3.1* | -11
CC(C)N(Cc1ccccc1)C(=O)CSc1nccn1C | + | 0 | -1.1 | -0.98 | -42
N#CCSc1nnc(-c2sc3ccccc3c2Cl)o1 | + | 2 | -0.13 | -0.06 | -423
CCCc1nc2oc(C(=O)c3ccccc3)c(N)c2c2c1COC(C)(C)C2 | i | 0 | -0.82 | ? | 9
Cc1ccc(NC(=S)c2nc3ccccc3[nH]2)cc1 | i | -1 | 0.36 | -1.1 | 81*
O=C1OC(C(=O)Nc2ccccc2)Cc2ccccc21 (stereo not given) | i | 2 | 0.39 | 0.11 | -78
COc1ccc2c(c1)c(=O)oc1cc(O)ccc12 | i | 3.4* | -0.51 | -0.03 | /
Cc1cc(C(=O)N[C@H](c2ccccc2)[C@@]2(C)C[C@@H]2[C@@H](C)C(=O)Nc2ccc3ccccc3c2)n(C)n1 | i | -1 | -0.74 | -0.27 | -10
CC(C)CC(NC(=O)C(CO)NC(=O)C1CCC(=O)N1)C(N)=O (stereo not given) | i | 1 | 0.63 | -0.21 | -18
CC(=O)c1c(C(C)=O)c(C)n(-c2ccc(N)c(C)c2)c1C | i | -2 | 1.1 | 0.68 | -22
CCN(CC)c1ccc(/C=C(\C#N)c2nc(-c3cccs3)c(NC(C)=O)s2)cc1 | + | 0 | -0.49 | 17* | /
CC(C)(C)NC(=O)c1nn(Cc2ccccc2)c(=O)c2ccccc12 | i | 0 | 0.0033 | / | /
SMILES | Autophagy HCS | PERK inhibitor | Dynein cargo inh | Ins promoter up | INS promoter inh
C(=C\c1ccco1)/C1=NN(c2ccccc2)C(c2ccco2)C1 (stereo not given) | i | 0 | -0.22 | 0.09 | -115
N=c1c2c(-c3ccccc3)c(-c3ccccc3)n(Cc3ccco3)c2ncn1Cc1ccco1 | + | -1 | -1 | -7.7 | -89
CCOc1cc(NC(=O)c2ccco2)c(OCC)cc1NC(=O)COc1ccccc1C | + | 1 | -0.62 | / | -71
O=C(CSc1nc2ccccc2c(=O)n1CCCN1CCOCC1)c1c[nH]c2ccccc12 | + | -1 | 0.92 | / | /
Cc1cc(C(=O)NCCc2ccc(S(N)(=O)=O)cc2)no1 | i | 1 | -0.79 | / | /
O=S(=O)(Nc1ccc2c(c1)nc1n2CCN(Cc2ccccc2)C1)c1ccccc1 | i | -1 | -3.2 | / | 24
COc1cc2c(c(OC)c1O)C(=O)CO2 | / | 1 | 0.35 | 0.47 | /
COc1cccc(Nc2nc3ccc(OC)cc3s2)c1 | i | 1 | 0.33 | 0.16 | 71*
Cc1ccc2c(c1)Oc1ccc([N+](=O)[O-])cc1C(=O)N2 | i | 0 | 0.86 | -0.13 | -9
O=c1[nH]c(CN2CCN(Cc3ccc4c(c3)OCO4)CC2)nc2sc3c(c12)CCC3 | / | / | / | 3.5* | /
